Values after ≈ are worked out from the molar mass of the structure shown.

This assay concerns Plasmodium falciparum. The assay can be described thus: In vitro EC50 against chloroquine susceptible Plasmodium falciparum by [3H]hypoxanthine incorporation. The format is functional, organism-based. The gist of the method: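 Chloroquine-susceptible P. falciparum cultured in vitro and tested by the Desjardins method. Inhibition of parasite [3H]hypoxanthine uptake is the read-out. The value is the concentration (ng/mL) giving 50% inhibition of uptake.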
One may read the IC50 as the point on the concentration scale where inhibition reaches its midpoint. Read a high IC50 as weaker potency. With `CC(C[C@@]12CC[C@]3(OO1)C(C)(C)CCC[C@@]3(C)O2)OC(=O)c1ccccc1` (stereo partly specified), the concentration for half-maximal inhibition (IC50) amounted to 0.0239 µg/mL (≈ 0.0638 µM).
Under `C[C@H](C[C@@]12C=C[C@]3(OO1)C(C)(C)CCC[C@@]3(C)O2)OC(=O)c1ccccc1` stands 0.789 µg/mL (≈ 2.12 µM).
The result for `CC1(C)CCC[C@@]2(C)O[C@]3(C)C=C[C@]12OO3` reads more than 1.2 µg/mL; that for `C[C@@H]1CC[C@H]2[C@@H](C)C(=O)O[C@@H]3O[C@@]4(C)CC[C@@H]1[C@]32OO4` [ARTEMISININ], 0.00113 µg/mL (≈ 0.004 µM).
The result for `C[C@@H](O)C[C@@]12CC[C@]3(OO1)C(C)(C)CCC[C@@]3(C)O2` reads 0.389 µg/mL (≈ 1.44 µM).
Regarding `CC(C[C@@]12C=C[C@]3(OO1)C(C)(C)CCC[C@@]3(C)O2)OC(=O)c1ccccc1` (stereo partly specified), the IC50 is 0.733 µg/mL (≈ 1.97 µM).
The result for `COC(=O)C[C@@]12CC[C@]3(OO1)C(C)(C)CCC[C@@]3(C)O2` reads 0.083 µg/mL (≈ 0.292 µM); that for `COC(=O)C[C@@]12C=C[C@]3(OO1)C(C)(C)CCC[C@@]3(C)O2`, 0.096 µg/mL (≈ 0.34 µM).
The result for `C[C@@H](O)C[C@@]12C=C[C@]3(OO1)C(C)(C)CCC[C@@]3(C)O2` reads 4.93 µg/mL (≈ 18.4 µM); that for `C[C@H](C[C@@]12CC[C@]3(OO1)C(C)(C)CCC[C@@]3(C)O2)OC(=O)c1ccccc1`, 1.12 µg/mL (≈ 2.99 µM); that for `CC1(C)CCC[C@@]2(C)O[C@]3(C)CC[C@]12OO3`, 1.35 µg/mL (≈ 5.97 µM).

The values above are taken from ChEMBL document CHEMBL1124072, “1,2,4-Trioxanes as potential antimalarial agents” (J Med Chem, 1988).
